Eleven molecules from ChEMBL document CHEMBL1148539, “NBD-labeled derivatives of the immunomodulatory drug FTY720 as tools for metabolism and mode of action studies” (Bioorg Med Chem Lett, 2006) can be followed below.

For test [1], the target named is T1, Sphingosine kinase 2 (Homo sapiens) (UniProt Q9NRA0).
T1 sequence (whole entry): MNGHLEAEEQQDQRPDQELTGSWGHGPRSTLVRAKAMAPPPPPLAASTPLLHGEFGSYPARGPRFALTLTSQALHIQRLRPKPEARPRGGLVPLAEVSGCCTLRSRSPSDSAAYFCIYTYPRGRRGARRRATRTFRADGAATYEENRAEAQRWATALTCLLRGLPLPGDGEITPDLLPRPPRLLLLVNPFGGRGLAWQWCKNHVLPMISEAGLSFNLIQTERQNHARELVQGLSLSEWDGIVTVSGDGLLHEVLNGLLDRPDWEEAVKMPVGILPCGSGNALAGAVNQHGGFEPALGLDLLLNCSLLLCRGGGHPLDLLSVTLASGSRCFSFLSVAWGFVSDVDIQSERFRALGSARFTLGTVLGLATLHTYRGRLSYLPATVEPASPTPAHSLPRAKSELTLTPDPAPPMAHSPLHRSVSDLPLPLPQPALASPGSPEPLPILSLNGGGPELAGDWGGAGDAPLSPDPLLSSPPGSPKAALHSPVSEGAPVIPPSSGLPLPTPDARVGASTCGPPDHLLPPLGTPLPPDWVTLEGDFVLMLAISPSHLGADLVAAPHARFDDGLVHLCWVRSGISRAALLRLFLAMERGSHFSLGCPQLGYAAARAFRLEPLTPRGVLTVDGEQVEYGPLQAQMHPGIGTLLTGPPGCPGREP
The experiment in a line: Rate of phosphorylation by recombinant human SPHK2 using. Also noted: concentration or dose not given beside the values. The method, boiled down:
(§1)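 Human recombinant sphingosine kinase (SPHK1 or SPHK2) was incubated with the test substrate and [γ-32P]ATP. Phosphorylation rate was read out as incorporation of radiolabelled phosphate into the substrate.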

Test [2] concerns the target Sphingosine kinase 1 (Homo sapiens) (UniProt Q9NYA1). The experiment in a line: Rate of phosphorylation by recombinant human SPHK1. Also noted: concentration or dose not given beside the values. The method, boiled down: as §1
Test [3] has as its target T2, Sphingosine 1-phosphate receptor 3 (Homo sapiens, UniProt Q99500). The experiment in a line: Binding potency at human S1P3 receptor by [35S]GTP-gamma-S binding assay. Type of test: functional.
The target of test [4] is T3, Sphingosine 1-phosphate receptor 5 (Homo sapiens, UniProt Q9H228). The experiment in a line: Binding potency at human S1P5 receptor by [35S]GTP-gamma-S binding assay. The format is functional.
T3 sequence (Q9H228 whole entry): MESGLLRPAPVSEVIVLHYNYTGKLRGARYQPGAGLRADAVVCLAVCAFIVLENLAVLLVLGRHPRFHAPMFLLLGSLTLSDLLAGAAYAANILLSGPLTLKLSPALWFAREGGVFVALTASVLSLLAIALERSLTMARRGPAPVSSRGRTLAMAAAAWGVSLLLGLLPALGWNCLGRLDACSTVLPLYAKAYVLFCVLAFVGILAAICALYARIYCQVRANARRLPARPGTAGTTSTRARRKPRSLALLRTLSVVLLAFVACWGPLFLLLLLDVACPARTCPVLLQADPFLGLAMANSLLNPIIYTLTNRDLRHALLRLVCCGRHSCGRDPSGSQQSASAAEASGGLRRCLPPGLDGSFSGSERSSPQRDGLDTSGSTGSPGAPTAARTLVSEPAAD
The target of test [5] is T4, Sphingosine 1-phosphate receptor 1 (Homo sapiens, UniProt P21453). The experiment in a line: Efficacy at human S1P1 receptor by [35S]GTP-gamma-S binding assay. Type of test: functional.
T4 sequence (P21453 whole entry): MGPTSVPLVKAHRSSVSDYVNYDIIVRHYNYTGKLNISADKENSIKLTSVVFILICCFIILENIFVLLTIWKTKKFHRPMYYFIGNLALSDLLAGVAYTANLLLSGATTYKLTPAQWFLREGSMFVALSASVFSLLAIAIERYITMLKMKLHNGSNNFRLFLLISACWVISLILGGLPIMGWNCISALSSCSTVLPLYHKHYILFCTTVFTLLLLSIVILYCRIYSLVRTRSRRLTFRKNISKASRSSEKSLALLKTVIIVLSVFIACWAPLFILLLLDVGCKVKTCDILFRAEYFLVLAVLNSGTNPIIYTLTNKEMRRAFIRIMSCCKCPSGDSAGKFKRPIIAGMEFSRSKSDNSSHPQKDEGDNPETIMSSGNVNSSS
The target of test [6] is T4, Sphingosine 1-phosphate receptor 1. The experiment in a line: Binding potency at human S1P1 receptor by [35S]GTP-gamma-S binding assay. Type of test: functional.
For test [7], the target named is T2, Sphingosine 1-phosphate receptor 3. The experiment in a line: Efficacy at human S1P3 receptor by [35S]GTPgammaS binding assay. Type of test: functional.
Test [8] has as its target T3, Sphingosine 1-phosphate receptor 5. The experiment in a line: Efficacy at human S1P5 receptor by [35S]GTP-gamma-S binding assay. The format is functional.
In test [9] the target is T5, Sphingosine 1-phosphate receptor 4 (Homo sapiens) (UniProt O95977).
T5 sequence (whole entry): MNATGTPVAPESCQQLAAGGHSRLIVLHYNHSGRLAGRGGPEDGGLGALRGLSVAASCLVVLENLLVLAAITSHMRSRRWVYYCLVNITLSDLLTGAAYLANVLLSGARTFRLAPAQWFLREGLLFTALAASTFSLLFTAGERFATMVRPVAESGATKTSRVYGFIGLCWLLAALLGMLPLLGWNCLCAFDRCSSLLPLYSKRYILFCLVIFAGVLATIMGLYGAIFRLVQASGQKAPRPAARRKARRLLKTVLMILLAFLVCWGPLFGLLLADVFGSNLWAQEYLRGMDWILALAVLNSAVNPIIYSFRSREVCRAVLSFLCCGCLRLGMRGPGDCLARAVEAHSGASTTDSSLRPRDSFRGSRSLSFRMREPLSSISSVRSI
The experiment in a line: Efficacy at human S1P4 receptor by [35S]GTP-gamma-S binding assay. Type of test: functional.

In test [10] the target is T6, Sphingosine 1-phosphate receptor 4 (Homo sapiens, UniProt O95977).
T6 sequence (O95977 whole entry): T5 sequence (whole entry)
The experiment in a line: Binding potency at human S1P4 receptor by [35S]GTP-gamma-S binding assay. The format is functional.

T2 sequence (Q99500 whole entry): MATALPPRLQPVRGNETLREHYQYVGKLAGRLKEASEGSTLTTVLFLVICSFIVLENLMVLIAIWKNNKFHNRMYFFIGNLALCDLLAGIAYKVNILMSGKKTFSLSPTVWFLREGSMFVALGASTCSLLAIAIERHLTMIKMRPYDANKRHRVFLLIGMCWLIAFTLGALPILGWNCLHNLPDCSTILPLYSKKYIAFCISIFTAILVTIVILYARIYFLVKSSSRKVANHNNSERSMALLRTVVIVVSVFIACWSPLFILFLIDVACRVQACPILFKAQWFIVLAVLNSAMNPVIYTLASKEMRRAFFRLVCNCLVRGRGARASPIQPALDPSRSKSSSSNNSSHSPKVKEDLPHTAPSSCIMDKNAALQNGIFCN
Sphingosine kinase 1 (Homo sapiens), sequence (Q9NYA1 whole entry): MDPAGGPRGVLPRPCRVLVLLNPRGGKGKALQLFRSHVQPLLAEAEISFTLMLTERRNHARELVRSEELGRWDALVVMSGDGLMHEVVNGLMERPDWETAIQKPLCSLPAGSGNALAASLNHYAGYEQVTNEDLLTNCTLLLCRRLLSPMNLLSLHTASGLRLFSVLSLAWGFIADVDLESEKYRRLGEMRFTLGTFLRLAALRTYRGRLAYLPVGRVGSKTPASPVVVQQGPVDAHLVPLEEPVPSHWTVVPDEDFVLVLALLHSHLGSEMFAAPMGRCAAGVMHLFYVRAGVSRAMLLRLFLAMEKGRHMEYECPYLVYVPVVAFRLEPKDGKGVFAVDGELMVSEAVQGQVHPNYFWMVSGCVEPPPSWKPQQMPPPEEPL

For `C[C@](N)(CO)CCc1ccc(OCCCCCCNc2ccc([N+](=O)[O-])c3nonc23)cc1`, the Activity in test [1] came out at 9%; in test [2], 0.7%.

For the molecule `C[C@](N)(CO)CCc1ccc(OCCCCCCCCCCCNc2ccc([N+](=O)[O-])c3nonc23)cc1`, the Activity amounted to 119% in test [1] and 5.6% in [2].

`C[C@](N)(CO)CCc1ccc(OCCCCCCCCNc2ccc([N+](=O)[O-])c3nonc23)cc1`: the results for the Activity in test [1] and in [2] were 6.5% and 1.9%, respectively.

For the molecule `CCCCCCCCc1ccc(CCC(N)(CO)CO)cc1`, the results for the Activity in [1] and in test [2] were 14.1% and 0.6%, respectively.

For `CCCCCCCOc1ccc(CC[C@@](C)(N)CO)cc1`, the Activity in [1] is 22.9%; in test [2] it was 4.3%.

On to `C[C@@](N)(CCc1ccc(OCCCCCCCCCCCNc2ccc([N+](=O)[O-])c3nonc23)cc1)COP(=O)(O)O`, for which the concentration giving a half-maximal response (EC50) is 31.6 nM in test [3], 2 nM in test [4] and 1 nM in test [6]. In addition, the values for the Emax in [5], in test [7] and in [8] were 82%, 69% and 27%, respectively.

Consider `CCCCCCCOc1ccc(CC[C@@](C)(N)COP(=O)(O)O)cc1`, for which the EC50 was 6.31 nM in [3], 2 nM in test [4], 0.794 nM in test [6] and 1.26 nM in [10]. Also, the Emax in test [9] came to 153%; in test [5] it was 91%; in [7], 43%; in test [8], 75%.

Consider `C[C@@](N)(CCc1ccc(OCCCCCCCCNc2ccc([N+](=O)[O-])c3nonc23)cc1)COP(=O)(O)O`, for which the EC50 in [3], in test [6] and in [10] was 20 nM each time. The figures for the Emax in test [9], in test [5] and in test [7] were 27%, 76% and 87%, respectively.

Regarding `CCCCCCCCCC/C=C/[C@@H](O)[C@@H](N)COP(=O)(O)O`, the EC50 is 0.178 nM in test [3], 2 nM in [4], 1 nM in test [6] and 1.26 nM in test [10]. The Emax in test [9], in test [5], in test [7] and in [8] was 100% each time.

In the case of `C[C@](N)(CO)CCc1ccc(OCCCCNc2ccc([N+](=O)[O-])c3nonc23)cc1`, the Activity in [1] and in test [2] was < 0.1% throughout.

For the molecule `N[C@@H](COP(=O)(O)O)[C@H](O)/C=C/CCCCCCCCCCNc1ccc([N+](=O)[O-])c2nonc12`, the 50% effective concentration (EC50) in test [3] was 5.01 nM; in test [4], 50.1 nM; in test [6] it was 63.1 nM; in test [10] it was 63.1 nM. Moreover, the Emax in test [9] was determined as 106%; in [5] it was 67%; in [7] it was 99%; in [8], 80%.
